Data as given in paper PMC6996349 (Hepatology Communications, 2019).

Key:
[1] = test system: NASH patients; conditions: 1.8 or 2.7 g/day, 1 year; cited from earlier work
[2] = test system: subjects with elevated triglycerides; conditions: 4 g/day oral; cited from earlier work
[3] = test system: ob/ob mice; assay: Glucose metabolism and insulin resistance in ob/ob mice; assay type: in vivo; conditions: for Glucose metabolism, effect: fenofibrate 100, pioglitazone 30 mg/kg/d in diet
Outline: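 Male ob/ob mice aged 6-8 weeks, n = 10/group, either untreated or given test compound at 135 mg/kg/d in the diet for 5 weeks. Reference-agent groups were also dosed in the diet. Blood glucose, insulin, HbA1c and HOMA-IR were measured after 4 weeks on tail-vein EDTA blood taken after a 4-h fast. Body weight was recorded between 8 and 9 am. Mean ± SEM; Kruskal-Wallis then Mann-Whitney U.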

[4] = test system: NASH patients; conditions: PIVENS study; cited from earlier work
[5] = test system: APOE*3Leiden.CETP mice; assay type: in vivo
Outline: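 High-fat/cholesterol-fed male APOE*3Leiden.CETP mice aged 8-15 weeks, n = 12/group, given corn-oil vehicle or test compound at 112 mg/kg/d by daily oral gavage for 20 weeks. Liver cross sections were stained with H&E or sirius red and scored with an adapted human NASH grading system. Hepatic lipids were determined biochemically. Body weight was monitored regularly. Mean ± SEM; nonparametric group comparisons.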

[6] = test system: APOE*3Leiden.CETP mice; assay: Hepatic lipotoxic lipid species; assay type: in vivo; conditions: 20 weeks, versus control
Outline: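 Male APOE*3Leiden.CETP mice aged 8-15 weeks on a high-fat diet (24% wt/wt lard, 1% wt/wt cholesterol), n = 12/group. Mice received daily corn-oil vehicle gavage or test compound at 112 mg/kg/d by oral gavage for 20 weeks, starting with the diet. Harvested livers underwent lipidomics and reduced/oxidized glutathione assays. Mean ± SEM; Kruskal-Wallis then Mann-Whitney U.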

[7] = 20 weeks, icosabutate 112 mg/kg/d, rosiglitazone 13 mg/kg/d

CC/C=C\C/C=C\C/C=C\C/C=C\C/C=C\CCCC(=O)OCC [EPA ethyl ester, eicosapentaenoic acid (EPA) ethyl ester]
Effect on liver histology [1]: no effect
Major adverse cardiovascular events, effect [2]: markedly reduce

CC(C)OC(=O)C(C)(C)Oc1ccc(C(=O)c2ccc(Cl)cc2)cc1 [fenofibrate]
Plasma adiponectin, increase versus control ([3]; after 4 weeks of treatment): neither fenofibrate nor icosabutate affected
Plasma insulin, change versus control ([3]; after 4 weeks of treatment): less pronounced
Reduction of blood glucose AUC (0‐120 minutes) in oral glucose tolerance test ([3]; after 5 weeks of treatment, 2 g/kg glucose, 4-hour fasted): less potent effect
Glucose metabolism, effect [3]: also improved glucose metabolism

CCc1ccc(CCOc2ccc(CC3SC(=O)NC3=O)cc2)nc1 (stereo not shown) [pioglitazone]
Plasma adiponectin, increase versus control ([3]; after 4 weeks of treatment): 4.5 fold
HOMA‐IR, change versus control ([3]; after 4 weeks of treatment, icosabutate 135, pioglitazone 30 mg/kg/d): −97%
Glucose metabolism, effect [3]: also improved glucose metabolism
Fibrosis, effect [4]: without change
Lobular inflammation, effect [4]: improvements

CN(CCOc1ccc(CC2SC(=O)NC2=O)cc1)c1ccccn1 (stereo not shown) [rosiglitazone]
Fibrosis, effect ([5]; 20 weeks): no change
Number of inflammatory cell aggregates, change versus control ([5]; 20 weeks): −67%
Serum amyloid A, change versus control ([5]; 20 weeks): −46%
Hepatic cholesterol ester, effect ([5]; 20 weeks, biochemical analysis of intrahepatic lipids): significant reduction
Hepatocellular hypertrophy, change versus control [5, 7]: did not significantly affect
Microvesicular steatosis, change versus control [5, 7]: did not significantly affect
Serum amyloid A ([5]; after 20 weeks of treatment, control 29.8 ± 5.0, mean ± SEM): 16.1 ± 3.3
Plasma monocyte chemoattractant protein 1 ([5]; after 20 weeks of treatment, control 111.5 ± 17.1, mean ± SEM): 65.1 ± 5.1
Body weight, change versus control ([5]; week 16 and 20, data not shown): did not significantly increase
Hepatic GSH:GSSG ratio, effect [6]: had no effect
Hepatic GSSG, effect [6]: had no effect
Hepatic concentration of FFAs, effect [6]: had no effect
Hepatic concentration of HETEs (11[R]‐, 12‐, 15[S] isomers), effect [6]: significant increase
Hepatic concentration of arachidonic acid, effect [6]: had no effect
Hepatic concentration of bile acids, effect [6]: had no effect
Hepatic concentration of ceramides, effect [6]: had no effect
Hepatic concentration of diacylglycerols (DAGs), effect [6]: had no effect
